Data published in ChEMBL document CHEMBL1781875, “Chemoenzymatic synthesis with lipase catalyzed resolution and evaluation of antitumor activity of (R/S)-2-[2-hydroxy-3-(4-phenylpiperazin-1-yl)propyl]-1H-pyrrolo[3,4-b]quinolin-3(2H)-one” (Eur J Med Chem, 2011).

Assays:
SK-N-SH [1] = test: Cytotoxicity against human SK-N-SH cells assessed as cell viability at 10 uM after 48 hrs by MTT assay relative to untreated control; type: functional; conditions: read-out: Activity
Procedure, shortened: (§1)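 Exponentially growing cells seeded at 2.0 × 10⁴ per well in 24-well plates, drug-treated in triplicate for 48 h at 37 °C under 5% CO₂. MTT in RPMI-1640 was added, followed by 2–3 h at 37 °C. Formazan was dissolved in DMSO and OD read at 540 nm. Viability is given as % of untreated cells (100%), mean ± SEM of three determinations.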

A549 [2] = test: Cytotoxicity against human A549 cells assessed as cell viability at 10 uM after 48 hrs by MTT assay relative to untreated control; type: functional; conditions: A549, 48 h, read-out: Activity; procedure, shortened: as §1
SK-N-SH [3] = test: Cytotoxicity against human SK-N-SH cells assessed as cell viability at 25 uM after 48 hrs by MTT assay relative to untreated control; type: functional; conditions: read-out: Activity; procedure, shortened: as §1
A549 [4] = test: Cytotoxicity against human A549 cells assessed as cell viability at 25 uM after 48 hrs by MTT assay relative to untreated control; type: functional; conditions: A549, 48 h, read-out: Activity; procedure, shortened: as §1
SK-N-SH [5] = test: Cytotoxicity against human SK-N-SH cells assessed as cell viability at 50 uM after 48 hrs by MTT assay relative to untreated control; type: functional; conditions: read-out: Activity; procedure, shortened: as §1
A549 [6] = test: Cytotoxicity against human A549 cells assessed as cell viability at 50 uM after 48 hrs by MTT assay relative to untreated control; type: functional; conditions: A549, 48 h, read-out: Activity; procedure, shortened: as §1
SK-N-SH [7] = test: Cytotoxicity against human SK-N-SH cells assessed as inhibition of cell growth after 48 hrs by MTT assay; type: functional, cell-based; procedure, shortened: as §1
A549 [8] = test: Cytotoxicity against human A549 cells assessed as inhibition of cell growth after 48 hrs by MTT assay; type: functional, cell-based; conditions: A549, 48 h; procedure, shortened: as §1
SK-N-SH [9] = test: Cytotoxicity against human SK-N-SH cells assessed as cell viability at 0.1 uM after 48 hrs by MTT assay relative to untreated control; type: functional; conditions: read-out: Activity; procedure, shortened: as §1
A549 [10] = test: Cytotoxicity against human A549 cells assessed as cell viability at 0.1 uM after 48 hrs by MTT assay relative to untreated control; type: functional; conditions: A549, 48 h, read-out: Activity; procedure, shortened: as §1
SK-N-SH [11] = test: Cytotoxicity against human SK-N-SH cells assessed as cell viability at 1 uM after 48 hrs by MTT assay relative to untreated control; type: functional; conditions: read-out: Activity; procedure, shortened: as §1
A549 [12] = test: Cytotoxicity against human A549 cells assessed as cell viability at1 uM after 48 hrs by MTT assay relative to untreated control; type: functional; procedure, shortened: as §1
SK-N-SH [13] = test: Cytotoxicity against human SK-N-SH cells assessed as cell viability at 5 uM after 48 hrs by MTT assay relative to untreated control; type: functional; conditions: read-out: Activity; procedure, shortened: as §1
A549 [14] = test: Cytotoxicity against human A549 cells assessed as cell viability at 5 uM after 48 hrs by MTT assay relative to untreated control; type: functional; conditions: A549, 48 h, read-out: Activity; procedure, shortened: as §1

Structure (SMILES) | viability at 10 µM (SK-N-SH [1]) [%] | viability at 10 µM (A549 [2]) [%] | viability at 25 µM (SK-N-SH [3]) [%] | viability at 25 µM (A549 [4]) [%] | viability at 50 µM (SK-N-SH [5]) [%] | viability at 50 µM (A549 [6]) [%] | IC50 (SK-N-SH [7]) [µM] | IC50 (A549 [8]) [µM] | viability at 0.1 µM (SK-N-SH [9]) [%] | viability at 0.1 µM (A549 [10]) [%] | viability at 1 µM (SK-N-SH [11]) [%] | Activity (A549 [12]) [%] | viability at 5 µM (SK-N-SH [13]) [%] | viability at 5 µM (A549 [14]) [%]
CC(=O)O[C@H](CN1CCN(c2ccccc2)CC1)CN1Cc2cc3ccccc3nc2C1=O | 95.5 | 98.4 | 84.2 | 85.6 | 79.3 | 83.3 | 67.8 | 72.7 | – | – | – | – | – | –
O=C1c2nc3ccccc3cc2CN1CC(O)CN1CCN(c2ccccc2)CC1 (racemic) | 78.3 | 96.5 | 73.5 | 85.5 | 70.5 | 78.7 | 65.1 | 63.2 | – | – | – | – | – | –
COc1cccc2c1C(=O)c1c(O)c3c(c(O)c1C2=O)C[C@@](O)(C(=O)CO)C[C@@H]3O[C@H]1C[C@H](N)[C@H](O)[C@H](C)O1 [DOXORUBICIN] | – | – | – | – | – | – | 19.9 | – | 72.5 | 76.6 | 60.8 | 65.33 | 51 | 33.9
O=C1c2nc3ccccc3cc2CN1C[C@@H](O)CN1CCN(c2ccccc2)CC1 | 76.8 | 90.7 | 69.1 | 81.8 | 49.4 | 74.7 | 16.2 | 54.8 | – | – | – | – | – | –
